From article PMC6297906 (Computational and Structural Biotechnology Journal, 2018)
Values joined by “and” are separate entries in the source; they are usually repeats but may differ in a detail not shown here. Equal values may be shown once.

What was measured:
[1] = test system: HaCaT cells; test: MTT assay, HaCaT normal cells; format: cell-based, human; conditions: read-out: IC50 HaCaT, 72 h treatment, normal cell line
How it was run: (§1)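 Cells grown in DMEM with 10% FBS, penicillin and streptomycin, seeded at 5 × 10^3 per well for 24 h. Test compound added at 0, 1.56, 3.125, 6.25, 12.5, 25, 50 or 100 μM for 72 h. MTT (5 mg/mL stock) added for 4 h; medium replaced by DMSO; absorbance read at 490 nm for IC50.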

[2] = test system: A549 cells; test: MTT assay, A549; format: cell-based, human; conditions: read-out: IC50 A549, 72 h treatment
How it was run: as §1

[3] = test system: MDA-MB-231 cells; test: MTT assay, MDA-MB-231; format: cell-based, human; conditions: read-out: IC50 MDA-MB-231, 72 h treatment
How it was run: as §1

[4] = Octanol/water partition coefficient; format: physicochemical; conditions: room temperature
How it was run: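 Lipophilicity taken as Po/w = Ao/Aw. Test compound concentrations in the octanol and water phases measured from electronic absorption spectra.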

[5] = test system: MCF-7 cells; test: MTT assay, MCF-7; format: cell-based, human; conditions: read-out: IC50 MCF-7, 72 h treatment
How it was run: as §1

[6] = test system: HepG2 cells; test: MTT assay, HepG2; format: cell-based, human; conditions: read-out: IC50 HepG2, 72 h treatment
How it was run: as §1

[7] = test system: MDA-MB-231 cells; test: Immunofluorescence of paxillin and F-actin; format: cell-based, human; conditions: 5 and 10 μM, 24 h
How it was run: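 MDA-MB-231 cells on cover glass, exposed to test compound (0, 5, 10 μM) for 24 h, then fixed in 4% formaldehyde 25 min and blocked in 5% BSA 30 min. Stained with rabbit monoclonal anti-paxillin (1:100, 60 min), Alexa Fluor 488 anti-rabbit (1:200, 30 min), rhodamine phalloidin for F-actin (1:100, 30 min) and DAPI (0.5 μg/mL, 8 min). PBS washes between steps; confocal imaging.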

[8] = test system: HUVECs; test: Tube formation assay; format: cell-based; conditions: 5 and 10 μM, 6 h, VEGF 200 ng/mL
How it was run: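 Matrigel thawed at 4 °C for 24 h, coated into prechilled wells and set at 37 °C for at least 60 min. HUVECs (3 × 10^4) plated in DMEM with VEGF (200 ng/mL) plus test compound (0, 5, 10 μM) for 6 h at 37 °C. Tube networks imaged and analysed.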

[9] = test system: transgenic Tg(fli1a:EGFP) zebrafish embryos; test: Angiogenic effect in vivo, transgenic zebrafish embryos; conditions: 5.0 μM, compared with PTK787
[10] = test system: MDA-MB-231 cells; test: FITC-conjugated gelatin invasion assay; format: cell-based, human; conditions: 5 μM, 24 h
How it was run: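 MDA-MB-231 cells (2 × 10^5 per well) treated with 0 or 5 μM test compound, plated on FITC-gelatin-coated coverslips, and incubated 24 h at 37 °C. Gelatin degradation (dark holes) imaged by laser confocal microscopy; invasive percentage derived. Means ± SEM; one-way ANOVA versus control.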

[11] = test system: MDA-MB-231 cells; test: Wound-healing assay; format: cell-based, human; conditions: 72 h
How it was run: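 MDA-MB-231 cells (1 × 10^5/well) grown to >85% confluence, then scratched with a pipette tip. Treated with test compound (0, 2, 4 μM). The same field imaged every 24 h. Migration rate taken as scratch filling, averaged over 10 fields; N = 8. Means ± SEM; one-way ANOVA.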

[12] = test system: MDA-MB-231 cells; test: Comet assay; format: cell-based, human; conditions: 5 and 10 μM
[13] = test system: MDA-MB-231 cells in zebrafish xenografts; test: Zebrafish xenograft breast cancer model; format: in vivo; conditions: 5 μM, 72 h
How it was run: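 DiI-labelled MDA-MB-231 cells (10^7 cells/mL; 50–500 cells) microinjected into the perivitelline space near the SIVs of Tg(fli1:EGFP) zebrafish embryos at 48 hpf. Xenografted fish kept 10 per well in 2 mL aquaculture water with 0 or 5 μM test compound for 72 h. Fluorescence imaging every 24 h; n = 10/group.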

[14] = test system: MDA-MB-231 cells; test: TUNEL assay; format: cell-based, human; conditions: 20 μM
How it was run: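 MDA-MB-231 cells given test compound (0, 10, 20 μM). Fixed in 4% p-formaldehyde in PBS 30 min; permeabilised with 0.3% Triton X-100 in PBS (25 °C, 8 min). TUNEL reaction mixture applied 1 h, then DAPI (0.5 μg/mL, 37 °C, 8 min) in the dark. Read by fluorescence microscopy.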

Molecule | IC50 [2] [µM] | IC50 [3] | logPo/w [4] | IC50 [5] [µM] | IC50 [6] [µM] | IC50 [1] [µM] | quantity of paxillin (focal adhesions) [7] | stress fibers (F-actin) [7] | tube formation of HUVECs [8] | ISV formation inhibition [9] | invasive capability (FITC-gelatin degradation) [10] | wound-healing rate ([11]; 2 μM, versus control) | wound-healing rate ([11]; 4 μM) | endogenous DSBs (olive tail moment, comet assay) [12] | percentage of γH2AX focal positive cells ([12]; 24 h) | metastasis of MDA-MB-231 cells into blood vessels [13] | number of MDA-MB-231 cells in zebrafish (proliferation) ([13]; versus control) | total area of SIV (tumor angiogenesis) ([13]; versus control) | apoptotic cells (TUNEL) [14]
[Ru(bpy)2DPPZ](ClO4)2 | > 100 | > 100 µM | −1.87 | > 100 | > 100 | > 100 |  |  |  |  |  |  |  |  |  |  |  |  | 
[Ru(bpy)2(7-CH3-DPPZ)](ClO4)2 [Ru(bpy)2MDPPZ] | 93.3 ± 4.1 | > 100 µM | −2.17 | 9.7 ± 6.1 | > 100 | > 100 |  |  |  |  |  |  |  |  |  |  |  |  | 
N.N.[Cl][Pt][Cl] [Cis-platin, cisplatin, reference compound] | 21.1 ± 0.2 | 20.9 ± 1.9 µM |  | 86.6 ± 5.9 | 15.5 ± 0.4 | 7.1 ± 0.5 |  |  |  |  |  |  |  |  |  |  |  |  | 

Continued by falling IC50 [2], values first:

IC50 [2] [µM] | IC50 [3] | logPo/w [4] | IC50 [5] [µM] | IC50 [6] [µM] | Molecule | IC50 [1] [µM] | quantity of paxillin (focal adhesions) [7] | stress fibers (F-actin) [7] | tube formation of HUVECs [8] | ISV formation inhibition [9] | invasive capability (FITC-gelatin degradation) [10] | wound-healing rate ([11]; 2 μM, versus control) | wound-healing rate ([11]; 4 μM) | endogenous DSBs (olive tail moment, comet assay) [12] | percentage of γH2AX focal positive cells ([12]; 24 h) | metastasis of MDA-MB-231 cells into blood vessels [13] | number of MDA-MB-231 cells in zebrafish (proliferation) ([13]; versus control) | total area of SIV (tumor angiogenesis) ([13]; versus control) | apoptotic cells (TUNEL) [14]
32.5 ± 1.6 | > 100 µM | −1.65 | > 100 | 23 ± 1.1 | [Ru(bpy)2(DPPN)](ClO4)2 [Ru(bpy)2BnDPPZ] | > 100 |  |  |  |  |  |  |  |  |  |  |  |  | 
20 ± 0.7 | ~17.2 µM and 17.2 µM | −0.87 | 74.9 ± 3.5 | 97.5 ± 4.4 | [Ru(bpy)2(7-BEDPPZ)](ClO4)2 [Ru(bpy)2BEDPPZ] | 47.2 ± 2.6 | decreased quantity of paxillins | inhibited | inhibited notably | more effectively inhibited ISV formation than PTK787 | markedly suppressed | less than half of the control group | further decreased | extremely increased | obviously increased | scarce MDA-MB-231 cells were found in the blood vessel | notably reduced | obviously less than that in the control group | many apoptotic cells were observed
